In ChEMBL document CHEMBL1154352, “Toll-like receptor 7 selective synthetic oligoribonucleotide agonists: synthesis and structure-activity relationship studies” (J Med Chem, 2009):
Activity calls are given as the source filed them. No cut-off for these calls is given here.

How the values were obtained:
PBMC [1] = test: Immunomodulatory activity in human PBMC assessed as induction of TNFalpha at 100 ug/ml after 24 hrs; format: functional, cell-based
How it was run: (§1)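 Human PBMCs plated at 5 × 10^6 cells/mL; compounds dissolved in PBS added at various concentrations, 37 °C for 24 h. Supernatant cytokines/chemokines quantified with human Luminex multiplex kit.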

Homo sapiens = species: Homo sapiens; test: Ratio of human TLR7 activity to human TLR8 activity
How it was run: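 TLR7/TLR8 ratio computed from fold NF-κB (SEAP reporter) activation in HEK293 cells stably expressing human TLR7 versus TLR8, compounds at 50 μg/mL, 18 h exposure; representative of three independent experiments.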

Splenocyte [2] = test: Immunomodulatory activity in C57BL/6 mouse splenocytes bearing TLR7 receptor assessed as IL12 release at 100 ug/ml after 24 hrs by ELISA; format: functional, cell-based
How it was run: (§2)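 C57BL/6 splenocytes in RPMI 1640 with 10% FBS, penicillin/streptomycin, 2 mM L-glutamine, plated at 5 × 10^6 cells/mL; compounds in PBS added, 37 °C for 24 h. Supernatant IL-12 and IL-6 by ELISA; representative of three independent experiments.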

Splenocyte [3] = test: Immunomodulatory activity in C57BL/6 mouse splenocytes bearing TLR7 receptor assessed as IL6 release at 100 ug/ml after 24 hrs by ELISA; format: functional, cell-based; how it was run: as §2
PBMC [4] = test: Immunomodulatory activity in human PBMC assessed as induction of IL12 at 100 ug/ml after 24 hrs; format: functional, cell-based; how it was run: as §1
[5] = molecular target: T1, Toll-like receptor 7 (Homo sapiens) (UniProt Q9NYK1); test: Activation of human TLR7 expressed in HEK293XL assessed as fold induction of NF-kappaB activity at 50 ug/ml after 18 hrs by reporter gene assay relative to control
T1 sequence (whole entry): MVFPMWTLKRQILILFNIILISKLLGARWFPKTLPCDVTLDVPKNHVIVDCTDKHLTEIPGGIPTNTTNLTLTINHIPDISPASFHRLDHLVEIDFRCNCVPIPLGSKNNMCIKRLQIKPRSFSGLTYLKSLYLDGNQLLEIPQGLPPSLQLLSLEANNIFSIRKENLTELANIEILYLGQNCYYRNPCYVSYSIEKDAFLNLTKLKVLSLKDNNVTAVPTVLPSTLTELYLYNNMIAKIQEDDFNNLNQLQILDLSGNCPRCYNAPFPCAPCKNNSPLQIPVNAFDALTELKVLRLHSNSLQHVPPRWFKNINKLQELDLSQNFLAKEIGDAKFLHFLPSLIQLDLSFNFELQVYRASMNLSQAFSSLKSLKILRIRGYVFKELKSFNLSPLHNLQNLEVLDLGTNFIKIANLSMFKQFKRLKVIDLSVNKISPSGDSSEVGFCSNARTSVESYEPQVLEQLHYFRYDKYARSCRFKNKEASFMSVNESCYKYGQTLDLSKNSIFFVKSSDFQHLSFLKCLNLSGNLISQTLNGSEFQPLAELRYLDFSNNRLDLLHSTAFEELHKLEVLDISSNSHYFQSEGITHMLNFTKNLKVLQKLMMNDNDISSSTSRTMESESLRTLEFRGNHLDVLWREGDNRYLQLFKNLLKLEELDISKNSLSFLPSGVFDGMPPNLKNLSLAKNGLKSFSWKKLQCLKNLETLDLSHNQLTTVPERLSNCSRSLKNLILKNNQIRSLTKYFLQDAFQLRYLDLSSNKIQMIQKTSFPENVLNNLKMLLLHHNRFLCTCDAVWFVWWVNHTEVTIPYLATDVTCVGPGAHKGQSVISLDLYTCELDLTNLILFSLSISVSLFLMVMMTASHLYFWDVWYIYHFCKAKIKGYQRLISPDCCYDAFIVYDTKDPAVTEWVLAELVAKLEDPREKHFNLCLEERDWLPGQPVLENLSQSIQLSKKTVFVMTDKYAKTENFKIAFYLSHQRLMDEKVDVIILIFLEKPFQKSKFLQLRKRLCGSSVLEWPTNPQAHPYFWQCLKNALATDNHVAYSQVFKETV
How it was run: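 HEK293 cells stably expressing human TLR7 or TLR8, transiently transfected with SEAP reporter plasmid; medium replaced, SIMRA compounds added, 18 h incubation. Supernatant SEAP measured by QuantiBlue; expressed as fold increase in NF-κB activity over PBS control. Tabulated data at 50 μg/mL, representative of three independent experiments.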

PBMC [6] = test: Immunomodulatory activity in human PBMC assessed as induction of IFN-alpha at 100 ug/ml after 24 hrs
[7] = molecular target: T2, Toll-like receptor 9 (Mus musculus) (UniProt Q9EQU3); test: Activation of mouse TLR9 expressed in HEK293 assessed as induction of NF-kappaB activity reporter gene assay; format: cell-based
T2 sequence (whole entry): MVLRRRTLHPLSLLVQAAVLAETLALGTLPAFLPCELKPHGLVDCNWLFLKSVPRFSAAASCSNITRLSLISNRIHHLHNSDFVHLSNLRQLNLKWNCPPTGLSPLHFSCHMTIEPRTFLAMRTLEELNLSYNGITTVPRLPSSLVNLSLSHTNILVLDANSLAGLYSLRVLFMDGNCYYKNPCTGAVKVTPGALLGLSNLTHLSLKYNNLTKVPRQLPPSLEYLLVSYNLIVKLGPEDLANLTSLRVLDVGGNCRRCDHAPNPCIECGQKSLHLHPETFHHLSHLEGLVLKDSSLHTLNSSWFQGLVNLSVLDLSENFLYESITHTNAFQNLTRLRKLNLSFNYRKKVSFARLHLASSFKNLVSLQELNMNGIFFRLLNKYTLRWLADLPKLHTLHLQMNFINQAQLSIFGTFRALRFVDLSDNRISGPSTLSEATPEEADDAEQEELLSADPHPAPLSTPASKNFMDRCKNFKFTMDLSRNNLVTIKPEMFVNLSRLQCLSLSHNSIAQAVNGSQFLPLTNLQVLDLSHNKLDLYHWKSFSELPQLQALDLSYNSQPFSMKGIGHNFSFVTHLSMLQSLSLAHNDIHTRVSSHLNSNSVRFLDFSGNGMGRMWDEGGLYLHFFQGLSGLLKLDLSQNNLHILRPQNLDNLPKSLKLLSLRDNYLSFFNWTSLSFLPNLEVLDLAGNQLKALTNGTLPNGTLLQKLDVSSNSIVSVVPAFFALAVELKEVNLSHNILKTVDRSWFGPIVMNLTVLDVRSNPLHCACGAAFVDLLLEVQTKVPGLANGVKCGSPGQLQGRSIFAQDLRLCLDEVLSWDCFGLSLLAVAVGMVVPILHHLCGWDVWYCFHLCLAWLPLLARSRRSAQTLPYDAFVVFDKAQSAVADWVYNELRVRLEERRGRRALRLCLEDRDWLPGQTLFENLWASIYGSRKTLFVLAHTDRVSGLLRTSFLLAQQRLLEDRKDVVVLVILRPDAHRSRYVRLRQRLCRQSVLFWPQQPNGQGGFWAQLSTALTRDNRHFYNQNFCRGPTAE

## Nc1ccn([C@@H]2O[C@H](COP(=O)(S)O[C@H]3[C@@H](O)[C@H](n4cnc5c(N)ncnc54)O[C@@H]3COP(=O)(S)O[C@H]3[C@@H](O)[C@H](n4cnc5c(N)ncnc54)O[C@@H]3CO)[C@@H](OP(=O)(S)OC[C@H]3O[C@@H](n4ccc(=O)[nH]c4=O)[C@H](O)[C@@H]3OP(=O)(S)OC[C@H]3O[C@@H](n4ccc(=O)[nH]c4=O)[C@H](O)[C@@H]3OP(=O)(S)OC[C@H]3O[C@@H](n4ccc5c(=O)[nH]c(N)nc54)[C@H](O)[C@@H]3OP(=O)(S)OC[C@H]3O[C@@H](n4cnc5c(N)ncnc54)[C@H](O)[C@@H]3OP(=O)(S)OC[C@H]3O[C@@H](n4ccc5c(=O)[nH]c(N)nc54)[C@H](O)[C@@H]3OP(=O)(S)OC[C@H]3O[C@@H](n4ccc(N)nc4=O)[C@H](O)[C@@H]3OP(=O)(S)OC[C@H]3O[C@@H](n4ccc(=O)[nH]c4=O)[C@H](O)[C@@H]3OP(=O)(S)OC[C@H]3O[C@@H](n4ccc(=O)[nH]c4=O)[C@H](O)[C@@H]3OP(=O)(S)OCC(O)COP(=O)(S)O[C@H]3[C@@H](O)[C@H](n4ccc(=O)[nH]c4=O)O[C@@H]3COP(=O)(S)O[C@H]3[C@@H](O)[C@H](n4ccc(=O)[nH]c4=O)O[C@@H]3COP(=O)(S)O[C@H]3[C@@H](O)[C@H](n4ccc(N)nc4=O)O[C@@H]3COP(=O)(S)O[C@H]3[C@@H](O)[C@H](n4ccc5c(=O)[nH]c(N)nc54)O[C@@H]3COP(=O)(S)O[C@H]3[C@@H](O)[C@H](n4cnc5c(N)ncnc54)O[C@@H]3COP(=O)(S)O[C@H]3[C@@H](O)[C@H](n4ccc5c(=O)[nH]c(N)nc54)O[C@@H]3COP(=O)(S)O[C@H]3[C@@H](O)[C@H](n4ccc(=O)[nH]c4=O)O[C@@H]3COP(=O)(S)O[C@H]3[C@@H](O)[C@H](n4ccc(=O)[nH]c4=O)O[C@@H]3COP(=O)(S)O[C@H]3[C@@H](O)[C@H](n4ccc(N)nc4=O)O[C@@H]3COP(=O)(S)O[C@H]3[C@@H](O)[C@H](n4cnc5c(N)ncnc54)O[C@@H]3COP(=O)(S)O[C@H]3[C@@H](O)[C@H](n4cnc5c(N)ncnc54)O[C@@H]3CO)[C@H]2O)c(=O)n1 (stereo partly drawn)
PBMC [1]
  Activity: 74.4 pg/mL
Homo sapiens
  Ratio: 20.1
Splenocyte [2]
  Activity: Active
Splenocyte [3]
  Activity: Active
PBMC [4]
  Activity: 527 pg/mL
[5]
  fold change (FC): 20.1
PBMC [6]
  IFN-alpha: 106 pg/mL
[7]
  Activity: inactive
